pIC50: −log10 of the molar value. Calls of active or inactive are those of the source.
Key:
RmtA = RmtA (Emericella nidulans, UniProt Q5VLE3); assay: Inhibition of Aspergillus nidulans RmtA
Outline: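 Enzyme was GST-RmtA fusion expressed in E. coli BL21 and glutathione-affinity purified (500 ng), preincubated with compound for 15 min at room temperature. Then 20 µg chicken erythrocyte core histones and 0.55 µCi [3H]AdoMet were added, 30 min at 30 °C. Stopped with 25% TCA, filtered, counted by liquid scintillation.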

U-937 [1] = assay: Inhibition of histone H4R3 methylation in human U937 cells at 50 uM after 24 hrs; assay type: functional, cell-based
Outline: (§1)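 U937 cells treated at 50 µM for 24 h. Histones extracted with Triton buffer, then 0.2 M HCl overnight at 4 °C. 3–10 µg run on 15% SDS-PAGE and immunoblotted with anti-monomethyl-H3K4, monomethyl-H4R3 or dimethyl-H3R17 (1:500, overnight 4 °C), ECL detection. Loading controls: total H4 (H3K4), Ponceau Red (Arg marks).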

U-937 [2] = assay: Inhibition of histone H3R17 methylation in human U937 cells at 50 uM after 24 hrs; assay type: functional, cell-based; outline: as §1
U-937 [3] = assay: Inhibition of histone H3K4 methylation in human U937 cells at 50 uM after 24 hrs; assay type: functional, cell-based; outline: as §1
[4] = molecular target: Protein arginine N-methyltransferase 1 (Homo sapiens) (UniProt Q99873); assay: Inhibition of human recombinant PRMT1 assessed as nuclear ribonucleoprotein Npl3p methylation at 100 uM
Sequence of Protein arginine N-methyltransferase 1 (Homo sapiens) (Q99873 whole entry, looked up): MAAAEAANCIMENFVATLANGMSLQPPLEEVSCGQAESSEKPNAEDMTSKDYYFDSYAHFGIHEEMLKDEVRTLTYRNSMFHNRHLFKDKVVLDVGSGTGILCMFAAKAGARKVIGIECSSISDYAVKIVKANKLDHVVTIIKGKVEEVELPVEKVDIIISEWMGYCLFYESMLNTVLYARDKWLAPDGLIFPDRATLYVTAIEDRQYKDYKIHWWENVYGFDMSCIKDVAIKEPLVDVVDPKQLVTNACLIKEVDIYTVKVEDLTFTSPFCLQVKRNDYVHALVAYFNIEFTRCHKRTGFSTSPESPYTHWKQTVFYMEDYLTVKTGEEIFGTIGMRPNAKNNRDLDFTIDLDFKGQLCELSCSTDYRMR
Outline: (§2)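 Recombinant enzymes (0.2 µg) with substrate (0.5 µg: Npl3p for PRMT1, PABP1 for CARM1, histone H3 for SET7), 0.5 µM [3H]AdoMet and 100 µM compound in PBS pH 7.4 with 3.3% v/v DMSO, 90 min at 30 °C. Products separated by 10% SDS-PAGE, transferred to PVDF, detected by fluorography on film overnight.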

[5] = molecular target: T1, Histone-arginine methyltransferase CARM1 (Homo sapiens) (UniProt Q86X55); assay: Inhibition of human recombinant CARM1 assessed as poly(A) binding protein 1 methylation at 100 uM; outline: as §2
T1 sequence (whole entry): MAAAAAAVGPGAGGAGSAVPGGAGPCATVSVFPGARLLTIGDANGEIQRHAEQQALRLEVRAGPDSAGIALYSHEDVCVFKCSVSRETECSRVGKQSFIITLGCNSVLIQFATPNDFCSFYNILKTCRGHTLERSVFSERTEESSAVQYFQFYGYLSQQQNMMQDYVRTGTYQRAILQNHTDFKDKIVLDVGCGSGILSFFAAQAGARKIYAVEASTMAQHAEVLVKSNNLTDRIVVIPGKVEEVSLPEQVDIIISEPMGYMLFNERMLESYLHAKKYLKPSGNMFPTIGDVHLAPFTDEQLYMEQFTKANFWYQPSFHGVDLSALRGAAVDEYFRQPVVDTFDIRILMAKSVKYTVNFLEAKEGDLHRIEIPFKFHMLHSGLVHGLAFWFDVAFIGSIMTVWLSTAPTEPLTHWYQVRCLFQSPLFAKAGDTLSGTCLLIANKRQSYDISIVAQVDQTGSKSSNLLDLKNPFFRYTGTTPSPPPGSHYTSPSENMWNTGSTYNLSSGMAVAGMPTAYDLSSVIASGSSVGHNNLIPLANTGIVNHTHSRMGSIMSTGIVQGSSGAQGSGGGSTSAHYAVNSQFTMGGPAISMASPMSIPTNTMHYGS

[6] = molecular target: T2, Histone-lysine N-methyltransferase SETD7 (Homo sapiens) (UniProt Q8WTS6); assay: Inhibition of human recombinant SET7 assessed as histone H3 protein methylation at 100 uM; outline: as §2
T2 sequence (whole entry): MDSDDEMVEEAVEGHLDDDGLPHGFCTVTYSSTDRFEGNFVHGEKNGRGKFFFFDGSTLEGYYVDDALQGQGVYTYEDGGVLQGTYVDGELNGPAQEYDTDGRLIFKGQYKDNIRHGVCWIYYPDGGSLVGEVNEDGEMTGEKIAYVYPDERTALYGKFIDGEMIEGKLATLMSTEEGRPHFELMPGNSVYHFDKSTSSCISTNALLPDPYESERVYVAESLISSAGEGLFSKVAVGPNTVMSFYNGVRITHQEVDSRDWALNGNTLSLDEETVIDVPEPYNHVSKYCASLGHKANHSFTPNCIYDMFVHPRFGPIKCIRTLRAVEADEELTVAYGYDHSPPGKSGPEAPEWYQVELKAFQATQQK

Sequence of RmtA (Q5VLE3 whole entry, the tested form may be a part): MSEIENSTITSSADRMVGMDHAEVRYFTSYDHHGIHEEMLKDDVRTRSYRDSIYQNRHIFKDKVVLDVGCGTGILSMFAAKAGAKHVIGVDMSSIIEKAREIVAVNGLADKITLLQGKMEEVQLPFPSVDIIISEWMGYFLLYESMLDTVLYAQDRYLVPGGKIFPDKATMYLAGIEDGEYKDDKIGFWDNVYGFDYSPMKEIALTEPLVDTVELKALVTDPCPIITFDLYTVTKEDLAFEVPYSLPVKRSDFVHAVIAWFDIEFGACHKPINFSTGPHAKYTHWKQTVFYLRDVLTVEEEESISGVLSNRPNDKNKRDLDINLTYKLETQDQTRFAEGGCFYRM

pIC50 (RmtA) | Activity [4] | Activity [5] | Activity [6] | Compound | Activity (U-937 [1]) | Activity (U-937 [2]) | Activity (U-937 [3])
3.91 | – | – | – | CN1C/C(=C\c2ccc(O)c(Br)c2)C(=O)/C(=C/c2cc(Br)c(O)c(Br)c2)C1 | Active | Active | Active
3.68 | – | – | – | O=C1/C(=C/c2cc(Br)c(O)c(Br)c2)CN(Cc2ccccc2)C/C1=C\c1cc(Br)c(O)c(Br)c1 | Active | Active | Active
4.49 | – | – | – | O=C(Nc1cc(Br)c(O)c(Br)c1)C(=O)Nc1cc(Br)c(O)c(Br)c1 | Active | Active | –
3.60 | – | – | – | O=C(/C=C/c1ccc(O)c([N+](=O)[O-])c1)/C=C/c1ccc(O)c([N+](=O)[O-])c1 | Active | Active | Active
4.05 | inactive | Active | inactive | O=C1/C(=C/c2ccc(O)c(Br)c2)CCC/C1=C\c1ccc(O)c(Br)c1 | Active | Active | Active
3.76 | – | – | – | O=C(CCCC(=O)Nc1cc(Br)c(O)c(Br)c1)Nc1cc(Br)c(O)c(Br)c1 | Active | Active | –
4.08 | – | – | – | CN1C2CCC1/C(=C\c1cc(Br)c(O)c(Br)c1)C(=O)/C2=C/c1cc(Br)c(O)c(Br)c1 | Active | Active | Active
3.67 | Active | – | inactive | O=C(/C=C/c1c(Br)cc(O)cc1Br)/C=C/c1c(Br)cc(O)cc1Br | Active | Active | Active
3.62 | Active | – | inactive | O=C(/C=C/c1c(O)cc(Br)cc1Br)/C=C/c1c(O)cc(Br)cc1Br | Active | Active | Active
3.72 | – | – | – | O=C(/C=C/c1ccc(O)c(Br)c1)c1ccccc1 | Active | Active | Active
4.12 | – | – | – | O=C(NCCCNC(=O)c1cc(Br)c(O)c(Br)c1)c1cc(Br)c(O)c(Br)c1 | Active | Active | –

Further lines, the compound ahead of its results:

Compound | pIC50 (RmtA) | Activity [4] | Activity [5] | Activity [6] | Activity (U-937 [1]) | Activity (U-937 [2]) | Activity (U-937 [3])
O=C(NCCCCNC(=O)c1cc(Br)c(O)c(Br)c1)c1cc(Br)c(O)c(Br)c1 | 3.21 | – | – | – | Active | Active | –
O=C(/C=C/c1cc(Br)c(O)c(Br)c1)c1ccccc1 | 3.94 | – | – | – | Active | Active | Active
O=C1/C(=C/c2ccc(O)c(Br)c2)Cc2ccccc2/C1=C\c1ccc(O)c(Br)c1 | 4.04 | inactive | Active | inactive | Active | Active | Active
O=C(/C=C/c1ccc(O)c(F)c1)/C=C/c1ccc(O)c(F)c1 | 3.77 | – | – | – | Active | Active | Active
O=C(/C=C/c1ccc(O)c(Br)c1)c1cccc(C(=O)/C=C/c2ccc(O)c(Br)c2)c1 | 4.23 | inactive | Active | inactive | Active | Active | Active
O=C(NCCNC(=O)c1cc(Br)c(O)c(Br)c1)c1cc(Br)c(O)c(Br)c1 | 4.05 | – | – | – | Active | Active | –
O=C1/C(=C/c2ccc(O)c(Br)c2)COC/C1=C\c1ccc(O)c(Br)c1 | 3.88 | inactive | Active | inactive | Active | Active | Active
O=C(CC(=O)Nc1cc(Br)c(O)c(Br)c1)Nc1cc(Br)c(O)c(Br)c1 | 3.99 | – | – | – | Active | Active | –
Cc1cc(/C=C/C(=O)/C=C/c2cc(C)c(O)c(C)c2)cc(C)c1O | 3.69 | – | – | – | Active | Active | Active
O=C(/C=C/c1ccc(O)c(Br)c1)CC(=O)/C=C/c1ccc(O)c(Br)c1 | 3.96 | inactive | Active | inactive | Active | Active | –
O=C(/C=C/c1ccc(O)c(Br)c1)c1ccc(C(=O)/C=C/c2ccc(O)c(Br)c2)cc1 | 4.33 | inactive | Active | inactive | Active | Active | –
O=C1/C(=C/c2cc(Br)c(O)c(Br)c2)Cc2ccccc2/C1=C\c1cc(Br)c(O)c(Br)c1 | 4.43 | – | – | – | Active | Active | Active
O=C(/C=C/c1ccc(O)c(C(=O)O)c1)/C=C/c1ccc(O)c(C(=O)O)c1 | 4.26 | – | – | – | Active | Active | Active
CC(C)(C(=O)/C=C/c1cc(Br)c(O)c(Br)c1)C(=O)/C=C/c1cc(Br)c(O)c(Br)c1 | 3.81 | – | – | – | Active | Active | –
O=C(/C=C/c1ccc(O)cc1Br)/C=C/c1ccc(O)cc1Br | 3.94 | – | – | – | Active | Active | Active
O=C(CCC(=O)Nc1cc(Br)c(O)c(Br)c1)Nc1cc(Br)c(O)c(Br)c1 | 3.81 | – | – | – | Active | Active | –
O=C(Nc1ccc(NC(=O)c2cc(Br)c(O)c(Br)c2)cc1)c1cc(Br)c(O)c(Br)c1 | 3.91 | Active | Active | Active | Active | Active | –
CN1C/C(=C\c2ccc(O)c(Br)c2)C(=O)/C(=C/c2ccc(O)c(Br)c2)C1 | 3.79 | – | – | – | Active | Active | Active

From ChEMBL document CHEMBL1144710, “epigenetic multiple ligands: mixed histone/protein methyltransferase, acetyltransferase, and class III deacetylase (sirtuin) inhibitors” (J Med Chem, 2008)
